Experimental data taken from ChEMBL document CHEMBL1817614, “Inhibitory effects of chalcone glycosides isolated from Brassica rapa L. 'hidabeni' and their synthetic derivatives on LPS-induced NO production in microglia” (Bioorg Med Chem, 2011).
Active and inactive are the calls of the source. The rule behind the calls is not given here.

Key:
HAPI [1] = test: Antiinflammatory activity in rat HAPI cells assessed as inhibition of LPS-induced iNOS mRNA expression at 50 uM treated 30 mins before LPS challenge measured after 6 hrs by RT-PCR analysis; format: functional, cell-based
How it was run: (§1)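 HAPI cells were seeded in 1% FCS DMEM and treated the next day. Compound (50 µM) was present 30 min before and during LPS (100 ng/mL) for 6 h. RT-PCR used GAPDH normalization. IFN-β ran 35 cycles with anneal at 54 °C; IL-1β ran 30 cycles with anneal at 58 °C. Data are % of LPS alone, mean SEM, n = 3.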

HAPI [2] = test: Antiinflammatory activity in rat HAPI cells assessed as inhibition of LPS-induced nitric oxide production at 50 uM treated 30 mins before LPS challenge measured after 24 hrs by Griess method; format: functional, cell-based
How it was run: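 About 1.0 × 10⁵ HAPI cells per well were seeded in 1% FCS DMEM. The next day, compound (50 µM) was present 30 min before and during LPS (100 ng/mL) for 24 h. Medium nitrite was read by Griess kit. Data are fold induction vs untreated cells, mean SD, n = 3 or 4.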

HAPI [3] = test: Antiinflammatory activity in rat HAPI cells assessed as inhibition of LPS-induced IL1-beta mRNA expression at 50 uM treated 30 mins before LPS challenge measured after 6 hrs by RT-PCR analysis; format: functional, cell-based; how it was run: as §1
HAPI [4] = test: Inhibition of LPS-induced NF-kappaB nuclear translocation in rat HAPI cell nuclear extracts at 50 uM treated 30 mins before LPS challenge measured after 3 hrs by immunoblot analysis; format: cell-based
How it was run: (§2)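 Compound (50 µM) or vehicle was given 30 min before LPS (100 ng/mL) for 3 h. Nuclear extracts were made by NP-40 lysis and 0.4 M NaCl HEPES pH 7.8 extraction. Extract (10 µg) was immunoblotted for NF-κB p65 or STAT1 (1:1,000), with ABC chemiluminescence detection. Blots shown represent three experiments.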

HAPI [5] = test: Inhibition of LPS-induced ERK phosphorylation in rat HAPI cell lysates at 50 uM treated 30 mins before LPS challenge measured after 1 hr by immunoblot analysis; format: cell-based
How it was run: (§3)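 Compound (50 µM) or vehicle was given 30 min before LPS (100 ng/mL) for 1 h. Whole-cell lysates were made in Tris pH 7.4 Triton buffer with phosphatase inhibitors. Lysate (40 µg) was run on SDS-PAGE and immunoblotted with phospho-specific and total MAPK antibodies (1:1,000), biotin secondary/ABC and chemiluminescence. Blots shown represent three experiments.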

HAPI [6] = test: Inhibition of LPS-induced JNK phosphorylation in rat HAPI cell lysates at 50 uM treated 30 mins before LPS challenge measured after 1 hr by immunoblot analysis; format: cell-based; how it was run: as §3
HAPI [7] = test: Inhibition of LPS-induced p38 phosphorylation in rat HAPI cell lysates at 50 uM treated 30 mins before LPS challenge measured after 1 hr by immunoblot analysis; format: cell-based; how it was run: as §3
HAPI [8] = test: Inhibition of LPS-induced STAT1 nuclear translocation in rat HAPI cell nuclear extracts at 50 uM treated 30 mins before LPS challenge measured after 3 hrs by immunoblot analysis; format: cell-based; how it was run: as §2
HAPI [9] = test: Antiinflammatory activity in rat HAPI cells assessed as inhibition of LPS-induced IFN-R mRNA expression at 50 uM treated 30 mins before LPS challenge measured after 6 hrs by RT-PCR analysis; format: functional, cell-based
How it was run: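 Cells were seeded in 1% FCS DMEM and treated the next day. Compound (50 µM) was present 30 min before and during LPS (100 ng/mL) for 6 h. IFN-R RT-PCR ran 35 cycles with anneal at 55 °C and was normalized to GAPDH. Data are fold change vs untreated cells, mean SEM, n = 3.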

HAPI [10] = test: Antiinflammatory activity in rat HAPI cells assessed as inhibition of IFN-gamma-induced iNOS mRNA expression at 50 uM treated 30 mins before LPS challenge measured after 8 hrs by RT-PCR analysis; format: functional, cell-based
How it was run: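 HAPI rat microglia were grown in DMEM with 10% heat-inactivated FCS at 37 °C. Compound (50 µM) was added 30 min before and kept during IFN-γ (100 ng/mL) for 8 h. Total RNA was taken for RT-PCR, gel densitometry and normalization to GAPDH. Data are % of IFN-γ alone, mean SEM, n = 3.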

HAPI [11] = test: Inhibition of LPS-induced STAT1 phosphorylation in rat HAPI cell lysates at 50 uM treated 30 mins before LPS challenge measured after 3 hrs by immunoblot analysis

SMILES	inhibition (HAPI [1])	inhibition (HAPI [2])	further results
COc1ccc(/C=C/C(=O)c2ccc(O[C@@H]3O[C@H](CO)[C@@H](O)[C@H](O)[C@H]3O)c(OC)c2)cc1	Active	Active	inhibition (HAPI [3]): Active; inhibition (HAPI [4]): inactive; inhibition (HAPI [5]): inactive; inhibition (HAPI [6]): inactive; inhibition (HAPI [7]): inactive; inhibition (HAPI [8]): Active; inhibition (HAPI [9]): inactive; inhibition (HAPI [10]): Active; inhibition (HAPI [11]): Active
COc1cc(C(=O)/C=C/c2ccc(O)cc2)ccc1O[C@@H]1O[C@H](CO)[C@@H](O)[C@H](O)[C@H]1O	Active	Active	–
CC1=CC(=O)CC(C)(C)[C@@]1(O)/C=C/[C@H](C)O[C@@H]1O[C@H](CO)[C@@H](O)[C@H](O)[C@H]1O	Active	–	–
COc1cc(C(=O)/C=C/c2ccc(O[C@@H]3O[C@H](CO)[C@@H](O)[C@H](O)[C@H]3O)cc2)ccc1O[C@@H]1O[C@H](CO)[C@@H](O)[C@H](O)[C@H]1O	Active	–	–
COc1cc(C(=O)/C=C/c2ccccc2)ccc1O[C@@H]1O[C@H](CO)[C@@H](O)[C@H](O)[C@H]1O	Active	Active	inhibition (HAPI [10]): Active
CC(=O)c1ccc(O[C@@H]2O[C@H](CO)[C@@H](O)[C@H](O)[C@H]2O)cc1	Active	–	–
COc1cc(C(C)=O)cc(OC)c1O[C@@H]1O[C@H](CO)[C@@H](O)[C@H](O)[C@H]1O	Active	–	–
